Laboratory results reported in PMC8934255 (Cell chemical biology, 2021).

Tests used:
Avpr2 = assay: RT-PCR of Avpr2 expression in IMCD cells in high salt; type: cell-based, mouse; conditions: 5 μM, 500 mOsm/kg, 24 hours
UTA1/3 = assay: RT-PCR of UTA1/UTA3 mRNA in IMCD cells in high salt; type: cell-based, mouse; conditions: 5 μM, high salt 24 hours
[1] = test system: Pax8 binding site at the Slc14a2 promoter; assay: ChIP at the Slc14a2 promoter and Pax8 western blot in IMCD cells in high salt; type: cell-based, mouse; conditions: 5 μM, high salt 24 hours
Pax2 [2] = target: Pax2 (Mus musculus, UniProt P32114); type: cell-based; conditions: for Fold reduction (FR) of luminescence relative to vehicle treated Pax2 transfected PRS4-Luc cells: at 1.56 μM
Sequence of Pax2 (Mus musculus, UniProt P32114) (P32114 1-391 isoform P32114-2): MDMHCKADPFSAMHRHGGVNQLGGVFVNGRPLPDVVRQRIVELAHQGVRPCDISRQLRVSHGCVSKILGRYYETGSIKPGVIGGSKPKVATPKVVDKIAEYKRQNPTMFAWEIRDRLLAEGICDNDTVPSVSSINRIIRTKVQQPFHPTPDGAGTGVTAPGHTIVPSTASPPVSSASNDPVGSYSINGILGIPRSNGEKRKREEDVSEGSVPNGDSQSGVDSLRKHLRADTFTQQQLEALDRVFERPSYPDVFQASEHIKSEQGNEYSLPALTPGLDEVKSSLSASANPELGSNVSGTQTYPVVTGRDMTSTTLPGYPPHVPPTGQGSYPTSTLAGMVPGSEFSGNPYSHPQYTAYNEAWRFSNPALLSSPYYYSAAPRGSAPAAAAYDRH

Pax2, Pax8, PTIP = assay: Western blot of Pax2, Pax8 and PTIP protein levels in IMCD cells; type: cell-based, mouse; conditions: 5 μM, mIMCD cells
Outline: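 Mouse IMCD cells were cultured 24 h in normal or high-salt medium with DMSO or 5 μM test compound. Lysates were western blotted for Pax2, Pax8 and PTIP.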

BRE-Luc cells = assay: BRE-Luc counter screen; type: cell-based, human; conditions: for Selectivity in PRS4-Luc cells over BRE-Luc cells: 8-point titration, fresh powder, duplicate
Outline: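 Clonal HEK293 cells with an integrated BRE-Luc reporter, kept in DMEM with 10% FBS at 37°C and 5% CO2, were prepared like the PRS4-Luc cells. 6 × 10^3 cells/well (384-well) went onto plates pre-dosed with test compound or DMSO, in 8-point titrations in duplicate from fresh powder. Plates were incubated overnight, then Steady-Glo was added and luminescence read.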

[3] = Microsomal stability assay with NADPH-fortified mouse liver microsomes; type: in vitro ADME; conditions: for Half-life estimation in mouse liver microsomes: 1 μM compound, NADPH fortified, 5-60 min
Outline: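 1μM test compound was incubated with 200μg pooled mouse liver microsomes in phosphate buffer (3.3mM MgCl2) with 4mg NADPH. Samples taken at 5, 10, 15, 30, 45 and 60 minutes were quenched with cold acetonitrile. After protein precipitation, supernatants were analyzed by LC/MS/MS and percent remaining plotted over time. Verapamil served as the high-clearance control.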

[4] = test system: Pax2 binding site at the AVPR2 promoter; assay: ChIP at the AVPR2 promoter in IMCD cells in high salt; type: cell-based, mouse; conditions: 5 μM, high salt 24 hours
Outline: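 Mouse mIMCD3 cells in triplicate were pretreated 4 h with DMSO or 5 μM test compound (per figure legend). They were then kept 24 h in control medium or NaCl-supplemented medium (500 mOsm/kg), with or without compound. Chromatin immunoprecipitation was followed by real-time PCR with primers for the Pax2 binding site at the AVPR2 promoter. Antibodies included PTIP, H3K4me3 and RNA Pol II CTD.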

Cdh6 = assay: Immunoblot of Cdh6 and Pax2 protein in Pax2-positive RCC; type: cell-based, human; conditions: 24 hours
Outline: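 Pax2-positive human RCC cells grown in RPMI 1640 with 10% FBS were seeded at 5.0 × 10^4 cells/well, attached overnight, then exposed 24 h to increasing test compound concentrations or DMSO. Whole-cell lysates in 2X SDS buffer were run on SDS-PAGE, transferred to PVDF and probed for Cdh6, Pax2 and β-actin with ECL and film detection. Cdh6 densitometry was normalized to β-actin per lane.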

Pax5 = Pax5 (Homo sapiens, UniProt Q02548); assay: PRS4-Luc luciferase reporter assay, Pax5 activation; type: cell-based; conditions: compared with Pax2
Sequence of Pax5 (Q02548 whole entry, species assumed): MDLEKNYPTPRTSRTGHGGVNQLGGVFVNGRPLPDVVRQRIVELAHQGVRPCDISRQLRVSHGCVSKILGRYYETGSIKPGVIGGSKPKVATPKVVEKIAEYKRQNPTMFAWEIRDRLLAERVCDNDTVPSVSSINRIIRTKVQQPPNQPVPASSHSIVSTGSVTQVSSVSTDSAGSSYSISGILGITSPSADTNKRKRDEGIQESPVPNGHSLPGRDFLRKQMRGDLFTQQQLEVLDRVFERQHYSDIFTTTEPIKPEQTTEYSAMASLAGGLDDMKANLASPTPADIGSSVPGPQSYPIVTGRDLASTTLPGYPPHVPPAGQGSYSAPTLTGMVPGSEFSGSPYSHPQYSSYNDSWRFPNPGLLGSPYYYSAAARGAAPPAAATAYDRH

Pax2-positive RCC cells = assay: Luciferase ATP; type: cell-based, human; conditions: each concentration tested, 18 hours
Pax proteins = assay: Phosphorylation of Pax proteins in cell systems; type: cell-based; conditions: Fig. S2
Pax2 expressing RCC = assay: Phospho-histone H3 immunoblot; type: cell-based, human; conditions: 24 hours, vs vehicle
Outline: (§1)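 Human RCC or SKOV-3 cells (RPMI 1640, 10% FBS) or HEK293 cells (DMEM, 10% FBS) were seeded at 5.0 × 10^4 cells/well and attached overnight. Cells had 24 h of increasing test compound concentrations or DMSO. Lysates were boiled 5 min at 95°C in 2X SDS buffer, separated on 8% or 15% gels, transferred to PVDF at 4°C and probed for phospho-H3 (Ser10), total H3 and β-actin. Significance was by ANOVA with Dunnett's test versus vehicle.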

[5] = In vivo pharmacokinetics, plasma clearance in mice; set-up: species or system mouse
Outline: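 Mice got one dose of test compound formulated at 3mg/mL in PBS with 20% DMSO and 50% PEG-400, given intravenously (5 mg/kg) or orally (15 mg/kg). Blood was drawn at 0.5, 2, 4 and 7 h and plasma isolated by centrifugation. Compound was measured by LC-MS/MS and plasma concentration plotted semi-logarithmically against time.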

[6] = test system: ovarian carcinoma (SKOV-3) cells; assay: Phospho-histone H3 immunoblot in Pax2-negative SKOV-3 cells; type: cell-based, human; conditions: each concentration tested, 24 hours, vs vehicle (DMSO)
Outline: as §1

[7] = test system: Pax2-negative SKOV-3 cells; assay: Luciferase ATP; type: cell-based, human; conditions: only at 15 μM, tenfold the IC50, 18 hours
HEK293 cells = assay: Phospho-histone H3 immunoblot in HEK293 cells lacking Pax2; type: cell-based, human; conditions: increasing concentrations, 24 hours
Outline: as §1

Pax8 = Pax8 (Homo sapiens, UniProt Q06710); assay: PRS4-Luc luciferase reporter assay, Pax8 activation; type: cell-based; conditions: compared with Pax2
Sequence of Pax8 (Q06710 whole entry, species assumed): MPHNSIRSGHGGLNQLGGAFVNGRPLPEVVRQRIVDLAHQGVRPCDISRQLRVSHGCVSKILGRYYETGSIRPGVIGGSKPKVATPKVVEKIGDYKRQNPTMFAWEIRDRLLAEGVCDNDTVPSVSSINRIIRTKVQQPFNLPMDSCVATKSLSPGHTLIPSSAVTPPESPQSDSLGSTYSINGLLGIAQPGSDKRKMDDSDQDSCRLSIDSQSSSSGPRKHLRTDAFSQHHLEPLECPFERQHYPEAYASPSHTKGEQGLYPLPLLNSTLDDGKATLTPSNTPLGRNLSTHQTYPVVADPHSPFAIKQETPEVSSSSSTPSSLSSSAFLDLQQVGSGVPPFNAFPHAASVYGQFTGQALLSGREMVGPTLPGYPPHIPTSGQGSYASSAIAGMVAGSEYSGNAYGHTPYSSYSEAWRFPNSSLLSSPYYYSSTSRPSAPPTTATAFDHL

Pax2 [8] = conditions: at 10 μM; ref Grimley et al., 2017; cited from earlier work

| Compound | Increased Avpr2 expression in response to high salt (Avpr2) | Increased UTA1/3 mRNA expression in high salt (UTA1/3) | Increased H3K4me3 and PolII binding at the Slc14a2 promoter (ChIP) [1] | Pax8 protein levels or binding to the Slc14a2 promoter [1] | Recruitment of PTIP and the H3K4 methyltransferase complex at the Slc14a2 promoter (ChIP) [1] | Fold reduction (FR) of luminescence relative to vehicle treated Pax2 transfected PRS4-Luc cells (Pax2 [2]) | Pax2, Pax8, or PTIP protein levels (Pax2, Pax8, PTIP) | Selectivity in PRS4-Luc cells over BRE-Luc cells (BRE-Luc cells) | Half-life estimation in mouse liver microsomes [3] [min] | Histone H3K4me3 and RNA PolII recruitment at the AVPR2 promoter (ChIP) [4] | Increased Pax2 binding to the Avpr2 promoter in high salt (ChIP) [4] | Recruitment of PTIP at the AVPR2 promoter (ChIP) [4] | also measured |
| --- | --- | --- | --- | --- | --- | --- | --- | --- | --- | --- | --- | --- | --- |
| Cc1nc2ncnn2c(N2CCN(c3ccc(Cl)cc3)CC2)c1C [BG-2] | significantly inhibited | significantly inhibited | prevent | no effect | inhibit | 0.78 | did not affect | selective activity | 46.24 | prevented | no effect | inhibited | Stability in vitro, rank among the three compounds ([3]; mouse liver microsomes): most stable in vitro |
| Cc1ccc(C)c(N2CCN(c3c(C)c(C)nc4ncnn34)CC2)c1 [BG-1] | significantly inhibited | significantly inhibited | prevent | no effect | inhibit | 0.58 | did not affect | selective activity | 7.89 | prevented | no effect | inhibited | Cdh6 protein levels (Cdh6; 1.5 μM): significant reduction; Pax2 protein levels (Cdh6; 1.5 μM): no effect; Pax2 protein levels (Cdh6; 15 μM): also reduced; Inhibition of Pax5 activation of the PRS4-Luc reporter (Pax5): similarly inhibited; Percentage of viable cells (ATP luminescence) (Pax2-positive RCC cells): significantly and dose-dependently lowered; Change of IC50 of BG1 in combination with EG1 (Pax2 [2]; fixed 10 μM EG1, Prs4-Luc reporter cells, Fig. S3): reduce the IC50; Effect on the phosphorylation of Pax proteins (Pax proteins): could not determine any discernible effects; pHH3 levels (Pax2 expressing RCC; 1.5 μM): significant reduction; pHH3 levels (Pax2 expressing RCC; 15 μM): significant reduction; Stability in vivo, rank among the three compounds ([5]; IV 5 mg/kg or PO 15 mg/kg, plasma 0.5-7 h): most stable compound in vivo; Rate of plasma clearance compared to the other two compounds ([5]; intravenous 5 mg/kg single dose): lowest rate of clearance; pHH3 levels [6]: no significant change; Metabolically active cells (ATP luminescence) [7]: significant drop; pHH3 levels (HEK293 cells): did not significantly change; Inhibition of Pax8 activation of the PRS4-Luc reporter (Pax8): similarly inhibited |
| CCc1c(C)nc2ncnn2c1Nc1ccc(Cl)cc1 [BG-3] | – | – | – | – | – | 0.82 | – | selective activity | 25.39 | – | – | – | Signs of cytotoxicity in counter screen (BRE-Luc cells; PRS4-Luc and BRE-Luc cells, up to 50 μM): did not indicate signs of cytotoxicity |
| COc1ccccc1C(=O)Nc1ccc(C(=O)Nc2ccccc2C(=O)O)cc1 [EG1] | – | – | – | – | – | – | – | – | – | – | – | – | Maximal inhibition of Pax2 (Pax2 [8]): approximately 50% |
